Data on eleven molecules can be found in ChEMBL document CHEMBL3244286, “Inactivation of trypsin-like proteases by sulfonylation. Variation of positively charged group and inhibitor length” (J Med Chem, 1978).

For test [1], the species on record is Bos taurus. Description: Inhibition of 6.4 X 10^-7 M bovine trypsin using Z-Lys-nitrophenyl ester as substrate assessed as second-order rate inactivation constant incubated up to 1 hr at pH 7.4. In outline:
(§1)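 Enzyme and inhibitor incubated at room temperature in 0.1 M tris chloride, pH 7.4, with no more than 1% DMF from stocks. Aliquots were withdrawn and residual activity was assayed with Z-Lys-nitrophenyl ester. Protease concentration was set by methylumbelliferyl p-guanidinobenzoate titration. Decay was first order, k1 = 0.693/t1/2 (min), and the second-order constant is k1 divided by inhibitor concentration. Incubations with little loss of activity were stopped at 1 h.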

Test [2] has as its target T1, Plasminogen (Homo sapiens, UniProt P00747). The experiment in a line: Inhibition of 4.8 X 10^-7 M human plasmin using Z-Lys-nitrophenyl ester as substrate assessed as second-order rate inactivation constant incubated up to 1 hr at pH 7.4. In outline: as §1
Test [3] addresses Prothrombin (Bos taurus) (UniProt P00735). Description: Inhibition of 16 X 10^-7 M bovine thrombin using Z-Lys-nitrophenyl ester as substrate assessed as second-order rate inactivation constant incubated up to 1 hr at pH 7.4. The method, boiled down:
as §1

Test [4] concerns the target T2, Plasma kallikrein (Homo sapiens, UniProt P03952). Description: Inhibition of 2 X 10^-7 M human plasma kallikrein using Z-Lys-nitrophenyl ester as substrate assessed as second-order rate inactivation constant incubated up to 1 hr at pH 7.4. The method, boiled down:
as §1

In test [5] the target is Prothrombin (Bos taurus) (UniProt P00735). Description: Inhibition of 16 X 10^-7 M bovine thrombin using Z-Lys-nitrophenyl ester as substrate assessed as half time required for enzyme inactivation at 5X10'-5 M at pH 7.4. The method, boiled down:
as §1

The target in test [6] is T2, Plasma kallikrein. The experiment in a line: Inhibition of 2 X 10^-7 M human plasma kallikrein using Z-Lys-nitrophenyl ester as substrate assessed as half time required for enzyme inactivation at 5X10'-6 M at pH 7.4. Particulars: in the assay text read “5.4X10'-4 M” for “5X10'-6 M”. In outline:
as §1

For test [7], the target named is Urokinase-type plasminogen activator (Homo sapiens) (UniProt P00749). The experiment in a line: Inhibition of 51 X 10^-7 M human urokinase using Z-Lys-thiobenzyl ester as substrate assessed as second-order rate inactivation constant incubated up to 1 hr at pH 7.4.
Test [8] has the same target. Description: Inhibition of 2 X 10^-7 M human urokinase using Z-Lys-thiobenzyl ester as substrate assessed as second-order rate inactivation constant incubated up to 1 hr at pH 7.4. Particulars: in the assay text read “51 X 10^-7 M” for “2 X 10^-7 M”. In outline:
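Purified urokinase incubated with inhibitor at room temperature in 0.1 M tris chloride, pH 7.4, with no more than 1% DMF. Residual activity in aliquots was read with Z-Lys-thiobenzyl ester. Enzyme was active-site titrated with methylumbelliferyl p-guanidinobenzoate. First-order k1 = 0.693/t1/2 (min), divided by inhibitor concentration to give the second-order rate. Incubations were not run past 1 h when loss was low.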

Test [9] addresses T1, Plasminogen. Description: Competitive inhibition of 4.8 X 10^-7 M human plasmin using Z-Lys-nitrophenyl ester as substrate incubated up to 1 hr at pH 6. The method, boiled down: (§2)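 Ki for competitive inhibition measured at pH 6 with Z-Lys-nitrophenyl ester as substrate. Enzyme concentrations were set by active-site titration with methylumbelliferyl p-guanidinobenzoate. Compounds were added from DMF stocks, with no more than 1% DMF in the reaction.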

The target in test [10] is T2, Plasma kallikrein. The experiment in a line: Competitive inhibition of 2 X 10^-7 M human plasma kallikrein using Z-Lys-nitrophenyl ester as substrate incubated up to 1 hr at pH 6. In outline: as §2
The target in test [11] is Prothrombin (Bos taurus, UniProt P00735). Description: Competitive inhibition of 16 X 10^-7 M bovine thrombin using Z-Lys-nitrophenyl ester as substrate incubated up to 1 hr at pH 6. The method, boiled down:
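Ki for competitive inhibition was determined at pH 6 against Z-Lys-nitrophenyl ester hydrolysis, following previously published procedures. Active enzyme concentration was set by titration with methylumbelliferyl p-guanidinobenzoate. Inhibitors were added from DMF stock solutions, with DMF at no more than 1% of the reaction mixture.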

Test [12] in a line: Competitive inhibition of 6.4 X 10^-7 M bovine trypsin using Z-Lys-nitrophenyl ester as substrate incubated up to 1 hr at pH 6. Further details: species or system Bos taurus. The method, boiled down:
as §2

T1 sequence (P00747 97-580 limits assumed): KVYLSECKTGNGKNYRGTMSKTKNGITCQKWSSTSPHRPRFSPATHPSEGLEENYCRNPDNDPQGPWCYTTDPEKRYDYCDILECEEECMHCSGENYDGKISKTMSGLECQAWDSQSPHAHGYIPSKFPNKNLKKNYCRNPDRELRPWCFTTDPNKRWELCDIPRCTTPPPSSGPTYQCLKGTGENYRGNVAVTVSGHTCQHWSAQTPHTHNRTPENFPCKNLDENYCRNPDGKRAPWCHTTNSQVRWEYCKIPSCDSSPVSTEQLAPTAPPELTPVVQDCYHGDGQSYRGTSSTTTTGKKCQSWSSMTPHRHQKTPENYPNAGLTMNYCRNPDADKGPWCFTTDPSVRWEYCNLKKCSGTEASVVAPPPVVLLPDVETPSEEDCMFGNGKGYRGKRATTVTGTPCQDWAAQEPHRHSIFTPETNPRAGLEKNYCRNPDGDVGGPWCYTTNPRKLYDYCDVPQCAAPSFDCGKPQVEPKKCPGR
T1 sequence (P00747 581-810 limits assumed): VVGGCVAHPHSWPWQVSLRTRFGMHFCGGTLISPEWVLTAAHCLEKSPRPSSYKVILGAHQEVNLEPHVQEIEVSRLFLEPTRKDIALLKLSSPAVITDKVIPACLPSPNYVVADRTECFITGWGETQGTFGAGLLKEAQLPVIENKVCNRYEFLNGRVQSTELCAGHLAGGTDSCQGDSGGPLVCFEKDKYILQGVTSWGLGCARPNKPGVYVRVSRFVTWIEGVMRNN
T2 sequence (P03952 20-390 limits assumed): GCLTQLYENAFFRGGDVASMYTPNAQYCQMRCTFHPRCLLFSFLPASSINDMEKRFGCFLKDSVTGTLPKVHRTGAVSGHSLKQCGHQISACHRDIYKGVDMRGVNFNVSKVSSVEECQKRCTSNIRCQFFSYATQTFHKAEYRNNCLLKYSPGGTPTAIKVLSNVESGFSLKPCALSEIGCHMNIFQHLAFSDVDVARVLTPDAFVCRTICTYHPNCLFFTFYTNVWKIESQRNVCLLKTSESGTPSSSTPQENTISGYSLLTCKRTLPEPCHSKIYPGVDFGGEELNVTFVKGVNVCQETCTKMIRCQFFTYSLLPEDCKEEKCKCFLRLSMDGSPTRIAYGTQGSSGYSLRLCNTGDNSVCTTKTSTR
T2 sequence (P03952 391-638 limits assumed): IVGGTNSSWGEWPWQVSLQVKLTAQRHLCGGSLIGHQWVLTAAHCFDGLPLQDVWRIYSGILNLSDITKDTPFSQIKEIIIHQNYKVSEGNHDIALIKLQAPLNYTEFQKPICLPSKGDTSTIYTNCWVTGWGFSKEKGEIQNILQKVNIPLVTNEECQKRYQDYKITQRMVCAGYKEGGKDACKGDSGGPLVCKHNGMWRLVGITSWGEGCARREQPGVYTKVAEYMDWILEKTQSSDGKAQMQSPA

For `O=[N+]([O-])c1ccc(OS(=O)(=O)c2ccc(C[n+]3ccccc3)cc2)cc1`, the Kinact in [1], in test [2] and in [3] was 0 M⁻¹ s⁻¹ in each case.
For `N=C(N)SCc1ccc(S(=O)(=O)Oc2ccc([N+](=O)[O-])cc2)cc1`, the Kinact was found to be 0.183 M⁻¹ s⁻¹ in test [4], 1.53 M⁻¹ s⁻¹ in test [7], 2.08 M⁻¹ s⁻¹ in test [2] and 9.67 M⁻¹ s⁻¹ in test [3]. The T1/2 is 22 min in test [5] and above 120 min in [6].
Consider `O=[N+]([O-])c1ccc(OS(=O)(=O)Cc2ccc(-[n+]3ccccc3)cc2)cc1`, for which the Kinact in test [1], in test [4], in test [2] and in [3] was 0 M⁻¹ s⁻¹ throughout.
Take `C[S+](C)c1ccc(CS(=O)(=O)Oc2ccc([N+](=O)[O-])cc2)cc1`: the Kinact in test [1], in [4], in [2] and in [3] was 0 M⁻¹ s⁻¹ throughout.
Consider `O=[N+]([O-])c1ccc(OS(=O)(=O)Cc2cccc(-[n+]3ccccc3)c2)cc1`, for which the Kinact in test [1], in test [4], in test [8], in [2] and in [3] was 0 M⁻¹ s⁻¹ each time.
As to `C[S+](C)c1cccc(CS(=O)(=O)Oc2ccc([N+](=O)[O-])cc2)c1`, the Kinact in test [1], in [4], in test [2] and in test [3] was 0 M⁻¹ s⁻¹ in each case.
For `N=C(N)SCc1ccc(CS(=O)(=O)Oc2cccc([N+](=O)[O-])c2)cc1`, the Kinact amounted to 7.17 M⁻¹ s⁻¹ in test [1], 0 M⁻¹ s⁻¹ in [4], 0 M⁻¹ s⁻¹ in test [2] and 0 M⁻¹ s⁻¹ in test [3].
With `C[S+](C)Cc1ccc(S(=O)(=O)Oc2ccc([N+](=O)[O-])cc2)cc1`, the Kinact in test [1], in [4], in [2] and in test [3] was 0 M⁻¹ s⁻¹ each time.
With `N=C(N)SCc1ccc(CS(=O)(=O)Oc2ccc([N+](=O)[O-])cc2)cc1`, the Kinact is 25 M⁻¹ s⁻¹ in test [1], 10 M⁻¹ s⁻¹ in test [8], 0.117 M⁻¹ s⁻¹ in [2] and 0 M⁻¹ s⁻¹ in [3]. The inhibition constant (Ki) in test [9] is 1150 µM; in [10], 320 µM; in test [11], 930 µM; in [12], 390 µM.
As to `CNC(=N)SCc1ccc(S(=O)(=O)Oc2ccc([N+](=O)[O-])cc2)cc1`, the Kinact in [1], in test [4], in [2] and in [3] was 0 M⁻¹ s⁻¹ throughout.
For the molecule `C[N+](C)(C)Cc1ccc(S(=O)(=O)Oc2ccc([N+](=O)[O-])cc2)cc1`, the results for the Kinact in test [4], in test [2] and in test [3] were 0 M⁻¹ s⁻¹, 0.833 M⁻¹ s⁻¹ and 2.45 M⁻¹ s⁻¹, respectively.
